pKi: −log10 of the molar value. Calls of active or inactive are those of the source. No cut-off for these calls is given here.
What was measured:
HEK293 = assay: Selectivity index, ratio of Ki for recombinant human CB1 receptor expressed in human HEK293 cell membrane to recombinant human CB2 receptor expressed in human HEK293 cell membrane; assay type: cell-based
Outline: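 Selectivity index is Ki(CB1)/Ki(CB2). Both Ki values come from [3H]CP55,940 displacement over 90 min at 30 °C, using membranes of HEK-293 cells expressing human recombinant CB1R or CB2R, with Cheng–Prusoff conversion.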

Cannabinoid receptor 1 = Cannabinoid receptor 1 (Homo sapiens, UniProt P21554); assay: Displacement of [3H]CP55940 from recombinant human CB1 receptor expressed in human HEK293 cell membrane after 90 mins; assay type: cell membranes
Sequence of Cannabinoid receptor 1 (P21554 whole entry): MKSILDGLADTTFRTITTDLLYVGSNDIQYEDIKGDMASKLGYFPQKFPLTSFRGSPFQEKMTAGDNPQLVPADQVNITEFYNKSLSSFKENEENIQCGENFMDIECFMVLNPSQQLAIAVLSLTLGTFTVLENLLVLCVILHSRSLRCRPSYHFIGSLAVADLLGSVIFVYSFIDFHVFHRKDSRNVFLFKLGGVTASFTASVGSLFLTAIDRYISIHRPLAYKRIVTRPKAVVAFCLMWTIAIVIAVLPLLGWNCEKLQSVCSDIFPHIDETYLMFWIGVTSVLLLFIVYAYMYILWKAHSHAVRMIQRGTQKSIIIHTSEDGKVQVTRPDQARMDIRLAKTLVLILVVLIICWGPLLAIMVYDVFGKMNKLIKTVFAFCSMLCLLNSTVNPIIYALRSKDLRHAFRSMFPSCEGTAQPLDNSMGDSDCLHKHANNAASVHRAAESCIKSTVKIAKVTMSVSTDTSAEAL
Outline: (§1)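 Membranes of HEK-293 cells transfected with human recombinant CB1R (Bmax 2.5 pmol/mg protein) or CB2R (Bmax 4.7 pmol/mg protein). Test compound at increasing concentrations displaced [3H]CP55,940 over 90 min at 30 °C. Ki obtained from IC50 by Cheng–Prusoff. Means of at least three experiments run in duplicate.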

Cannabinoid receptor 2 = Cannabinoid receptor 2 (Homo sapiens, UniProt P34972); assay: Displacement of [3H]CP55940 from recombinant human CB2 receptor expressed in human HEK293 cell membrane after 90 mins; assay type: cell membranes; outline: as §1
Sequence of Cannabinoid receptor 2 (P34972 whole entry): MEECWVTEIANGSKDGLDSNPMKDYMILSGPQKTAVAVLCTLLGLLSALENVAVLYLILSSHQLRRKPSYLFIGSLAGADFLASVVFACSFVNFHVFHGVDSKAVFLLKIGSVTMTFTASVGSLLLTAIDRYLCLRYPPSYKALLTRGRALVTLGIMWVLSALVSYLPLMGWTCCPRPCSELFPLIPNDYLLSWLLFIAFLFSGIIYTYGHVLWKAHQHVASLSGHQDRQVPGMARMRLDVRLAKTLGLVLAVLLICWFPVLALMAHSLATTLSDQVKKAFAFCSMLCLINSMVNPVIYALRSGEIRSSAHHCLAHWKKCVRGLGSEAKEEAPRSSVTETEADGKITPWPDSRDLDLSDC

DU-145 [1] = assay: Antiproliferative activity against human DU145 cells at 0.3 uM after 24 hrs by SRB assay in presence of CB2 receptor antagonist SR144528; assay type: functional, cell-based
Outline: (§2)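 DU-145 cells seeded at 10,000 per well, exposed 24 h to CB2 ligands, with or without SR144528 (3 µM). Line 2 covers 0.1 to 1 µM; lines 3 and 4 use 0.3 µM. Proliferation read as O.D. by sulforhodamine B. Three independent experiments; two-tailed t-test against vehicle and against ligand plus SR144528.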

DU-145 [2] = assay: Antiproliferative activity against human DU145 cells at 0.1 to 1 uM after 24 hrs by SRB assay; assay type: functional, cell-based; outline: as §2
DU-145 [3] = assay: Antiproliferative activity against human DU145 cells at 0.3 uM after 24 hrs by SRB assay; assay type: functional, cell-based; outline: as §2
[4] = Antiproliferative activity against human WS1 cells at 1 uM after 4 days by XTT assay; assay type: cell-based; details: for Activity: ws1, 96 h, 1 µM
Outline: (§3)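 Cells kept at 37 °C, 5% CO2; seeded at 3 × 10³ cells per well, treated 3 h later with vehicle or ligand (1 µM in the four-day panel), medium and ligand renewed every two days for four days. Proliferation read by XTT staining; vehicle-treated O.D. taken as 100%. Two-tailed t-test versus vehicle.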

DU-145 [5] = assay: Down-regulation of CB2 receptor protein level in human DU145 cells at 0.3 uM after 24 hrs by immunoblot analysis in presence of CB2 receptor antagonist SR144528; assay type: functional, cell-based
Outline: (§4)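 DU-145 cells incubated 24 h with ligand at 0.3 µM, with or without SR144528 at 3 µM. Cells washed in PBS, lysed at pH 7.5 in HEPES/NaCl/EDTA/NaF/vanadate/Triton buffer, and centrifuged at 12,000 g, 4 °C. 40 µg protein run on 12% SDS-PAGE and transferred to nitrocellulose. Blots probed overnight with anti-CB2, detected by HRP anti-rabbit and ECL, normalized to actin.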

DU-145 [6] = assay: Antiproliferative activity against human DU145 cells at 1 uM after 4 days by XTT assay; assay type: functional; details: DU-145, 96 h; outline: as §3
T98G = assay: Antiproliferative activity against human T98G cells at 1 uM after 4 days by XTT assay; assay type: functional; details: 96 h; outline: as §3
DU-145 [7] = assay: Down-regulation of CB2 receptor protein level in human DU145 cells at 0.3 uM after 24 hrs by immunoblot analysis in presence of CB1 receptor antagonist SR141716; assay type: functional, cell-based
[8] = Antiproliferative activity against myelin basic protein-activated human lymphocytes at 0.3 uM; assay type: cell-based; details: lymphocyte
AGS = assay: Antiproliferative activity against human AGS cells at 1 uM after 4 days by XTT assay; assay type: functional; details: 96 h; outline: as §3
MCF7 = assay: Antiproliferative activity against human MCF7 cells at 1 uM after 4 days by XTT assay; assay type: functional; details: MCF7, 96 h; outline: as §3
DU-145 [9] = assay: Down-regulation of CB2 receptor protein level in human DU145 cells at 0.3 uM after 24 hrs by immunoblot analysis; assay type: functional, cell-based; outline: as §4
[10] = Solubility of the compound in DMSO/water solution; assay type: physicochemical

Row | Compound | Ratio Ki (HEK293) | pKi (Cannabinoid receptor 1) | pKi (Cannabinoid receptor 2) | further results
1 | O=C(NC1CCCCCC1)c1cccnc1OCc1ccc(F)cc1 | 4 | 7.00 | 7.60 | 
2 | O=C(NC1CCCCC1)c1cccn(Cc2ccc(F)cc2)c1=O | 3.5 | 7.15 | 7.70 | 
3 | O=C(NC1CCCCC1)c1cccnc1OCc1ccccc1 |  | < 5.00 | 6.04 | 
4 | O=C(NC1CCCCC1)c1cccnc1OCc1ccc(F)cc1 | 7.3 | 5.74 | 6.60 | 
5 | O=C(NC1CCCCC1)c1cc2ccccc2n(Cc2ccc(F)cc2)c1=O | 5.7 | 7.78 | 8.54 | 
6 | O=C(NC1CCCCCC1)c1cccn(CCN2CCOCC2)c1=O | 1.2 | 6.02 | 6.10 | 
7 | O=C(NC1CCCCC1)c1cc2ccccc2n(Cc2ccccc2)c1=O | 4.2 | 7.17 | 7.80 | 
8 | O=C(NC1CCCCCC1)c1c(O)c2cccnc2n(CCN2CCOCC2)c1=O | 130 | 6.63 | 8.74 | Activity (DU-145 [1]): inactive; inhibition (DU-145 [2]): Active; Activity (DU-145 [3]): Active; inhibition at 96 h, 1 µM ([4]; WS1 cells): 21%; Activity (DU-145 [5]): inactive; inhibition at 1 µM (DU-145 [6]): 33%; inhibition at 1 µM (T98G): 15%; Activity (DU-145 [7]): Active; Activity [8]: Non-toxic; inhibition at 1 µM (AGS): 62%; inhibition at 1 µM (MCF7): 26%; Activity (DU-145 [9]): Active
9 | O=C(NC1CCCCC1)c1c(O)c2cccnc2n(Cc2ccc(F)cc2)c1=O |  |  |  | solubility [10]: Insoluble
10 | O=C(NC1CCCCC1)c1cccn(Cc2ccccc2)c1=O | 4 | 6.10 | 6.70 | 
11 | O=C(NC1CCCCC1)c1cccn(CCN2CCOCC2)c1=O |  | < 5.00 | 5.10 | 
12 | O=C(NC1CCCCC1)c1c(O)c2cccnc2n(Cc2ccccc2)c1=O | 7.1 | 6.25 | 7.10 | 
13 | O=C(NC1CCCCCC1)c1cc2ccccc2n(Cc2ccc(F)cc2)c1=O | 48 | 7.94 | 9.60 | 
14 | Cc1ccc(Cn2nc(C(=O)N[C@@H]3C(C)(C)[C@@H]4CC[C@@]3(C)C4)cc2-c2ccc(Cl)c(C)c2)cc1 |  |  |  | Activity (DU-145 [1]): inactive; Activity [8]: Non-toxic; Activity (DU-145 [9]): Active
15 | CCCC(C)(C)c1ccc2c(c1)OC(C)(C)[C@@H]1CC=C(C)C[C@@H]21 |  | 6.93 | 8.74 | 
16 | O=C(NC1CCCCC1)c1cc2ccccc2nc1OCc1ccc(F)cc1 | 9.2 | 5.92 | 6.89 | 
17 | O=C(NC1CCCCCC1)c1cccn(Cc2ccc(F)cc2)c1=O | 5.5 | 7.37 | 8.11 | Activity (DU-145 [1]): inactive; inhibition (DU-145 [2]): Active; Activity (DU-145 [3]): Active; Activity [4]: Non-toxic; Activity (DU-145 [5]): inactive; inhibition at 1 µM (DU-145 [6]): 15%; Activity (DU-145 [7]): Active; Activity [8]: Non-toxic; inhibition at 1 µM (MCF7): 12%; Activity (DU-145 [9]): Active
18 | O=C(NC1CCCCC1)c1cc2ccccc2n(CCN2CCOCC2)c1=O | 33 | 6.52 | 8.05 | 
19 | O=C(NC1CCCCCC1)c1c(O)c2cccnc2n(Cc2ccc(F)cc2)c1=O |  |  |  | solubility [10]: Insoluble
20 | O=C(NC1CCCCC1)c1c(O)c2cccnc2n(CCN2CCOCC2)c1=O | 26.6 | 7.19 | 8.62 | 
21 | O=C(NC1CCCCCC1)c1cc2ccccc2n(CCN2CCOCC2)c1=O | 103 | 6.69 | 8.70 | Activity (DU-145 [1]): inactive; inhibition (DU-145 [2]): Active; Activity (DU-145 [3]): Active; Activity [4]: Non-toxic; Activity (DU-145 [5]): inactive; inhibition at 1 µM (DU-145 [6]): 11%; Activity (DU-145 [7]): Active; Activity [8]: Non-toxic; Activity (DU-145 [9]): Active

Reference: ChEMBL document CHEMBL2021892, “Rational design, synthesis and anti-proliferative properties of new CB2 selective cannabinoid receptor ligands: an investigation of the 1,8-naphthyridin-2(1H)-one scaffold” (Eur J Med Chem, 2012)
